From PubChem BioAssay
CAL PDZ FP-1 – blocks peptide binding to the human CAL PDZ domain; Q9HD26; purified CAL PDZ, TMR-peptide fluorescence polarization, 1 h; inhibition, % at 24.9 µM; actives 0.92% (n = 300,000);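 active = mean inhibition of at least 30% with at least half of replicates also reaching 30%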;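 note: 0% = DMSO neutral control and 100% = excess unlabeled competitor peptide PRC23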
C-LANA FP – KSHV C-LANA DNA binding inhibition; actives 0.078% (n = 340,000); inhibition, % at 9 µM; MBP-C-LANA/FAM-LBS DNA binding, fluorescence polarization;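 active = highest replicate inhibition at or above 60% at 9 µM, even if other replicates fall short; inactive = all replicates below 60% inhibition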;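 note: 0% = neutral control wells and 100% = 4 µM acridine orange control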
CAL PDZ FP-2 – human CAL PDZ-peptide interaction inhibition. actives 0.02% (n = 330,000). purified CAL PDZ, TMR-peptide fluorescence polarization, 1 h. Q9HD26. inhibition, % at 20 µM. AID 504414;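 active = highest replicate inhibition of at least 40%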;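 note: plate controls were DMSO neutral control wells for no effect and unlabeled competitor peptide control wells for full effect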
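material = purified tagged CAL PDZ domain construct (CerCALP) | buffer or medium = sodium phosphate/NaCl buffer pH 7.4 with TCEP, IgG, Thesit | reagent = TMR-labelled reporter peptide T*-PRC34 bound in PDZ groove | incubation = 1 h room-temperature incubation prior to read | measured by = fluorescence polarization (mP) | evaluation = percent inhibition from loss of millipolarization | control set = unlabelled peptide and DMSO controls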
LANA-H2B inh – blocks KSHV LANA binding to histone H2A/H2B | inhibition, % (concentration not given with the values) | cell-free LANA-H2A/H2B peptide, fluorescence polarization | AID 2629 | actives 0.6% (n = 320,000); in the data active = inhibition mostly above about 10%, no sharp cut-off; inactive = mostly below about 6.7%
Target sequence (Q9QR71 whole entry, looked up): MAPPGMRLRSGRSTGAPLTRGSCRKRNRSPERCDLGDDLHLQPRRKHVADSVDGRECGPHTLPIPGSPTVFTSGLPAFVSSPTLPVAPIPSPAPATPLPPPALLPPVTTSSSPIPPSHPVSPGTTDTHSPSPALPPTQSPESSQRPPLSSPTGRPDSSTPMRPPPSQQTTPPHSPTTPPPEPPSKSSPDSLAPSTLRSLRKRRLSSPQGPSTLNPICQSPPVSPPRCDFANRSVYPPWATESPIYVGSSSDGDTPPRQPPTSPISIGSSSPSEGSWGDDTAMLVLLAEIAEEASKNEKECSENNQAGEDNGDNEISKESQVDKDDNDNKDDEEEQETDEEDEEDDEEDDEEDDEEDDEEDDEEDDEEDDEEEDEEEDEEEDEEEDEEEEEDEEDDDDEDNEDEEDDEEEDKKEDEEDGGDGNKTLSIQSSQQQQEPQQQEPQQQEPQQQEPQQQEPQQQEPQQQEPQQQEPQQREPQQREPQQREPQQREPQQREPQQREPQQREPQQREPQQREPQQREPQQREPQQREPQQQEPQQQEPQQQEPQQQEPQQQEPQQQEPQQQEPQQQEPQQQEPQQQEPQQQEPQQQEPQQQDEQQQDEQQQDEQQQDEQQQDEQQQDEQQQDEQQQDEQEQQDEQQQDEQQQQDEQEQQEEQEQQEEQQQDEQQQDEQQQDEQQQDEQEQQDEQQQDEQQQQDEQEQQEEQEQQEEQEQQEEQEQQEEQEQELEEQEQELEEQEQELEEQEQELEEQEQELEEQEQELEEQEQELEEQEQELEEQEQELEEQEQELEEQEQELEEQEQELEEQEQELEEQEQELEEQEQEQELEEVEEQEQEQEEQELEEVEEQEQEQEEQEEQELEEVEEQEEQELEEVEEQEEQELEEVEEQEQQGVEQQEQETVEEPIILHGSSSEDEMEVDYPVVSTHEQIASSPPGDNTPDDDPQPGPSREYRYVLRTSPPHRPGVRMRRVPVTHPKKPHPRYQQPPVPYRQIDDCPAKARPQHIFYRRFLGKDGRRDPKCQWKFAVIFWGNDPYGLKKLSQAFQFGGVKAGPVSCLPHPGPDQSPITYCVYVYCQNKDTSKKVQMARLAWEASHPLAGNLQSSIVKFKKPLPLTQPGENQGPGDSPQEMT
Keap1-Nrf2 PPI – Keap1-Nrf2 (human) interaction inhibition | Q14145 | Keap1 Kelch-Nrf2 peptide fluorescence polarization, 1536-well | inhibition, % at 9.4 µM | actives 0.15% (n = 340,000) | AID 504523; in the data active = inhibition above about 12%;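 note: human Keap1 Kelch domain with fluorescein labeled Nrf2 9mer peptide probe; 0% = neutral control wells and 100% = peptide positive control; higher means more block of Keap1 binding to Nrf2 peptide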
CaV13 ICDI inh – Primary screen for inhibitors of IQ motif and Ca2+-dependent inactivation inhibitor domain binding in CACNA1D, Förster resonance energy transfer in living cells, …. inhibition, % at 12.3 µM. actives 0.098% (n = 340,000). AID 743397. HEK cells, CFP/YFP FRET ICDI-IQ, plate reader, 10 min; percent FRET-ratio fall versus neutral wells;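 active = mean replicate inhibition of at least 30% and at least 1% of replicates passing that level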;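 note: 0% = median of the neutral control wells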
* = called active by the depositor; i = inactive; · = no result given; + = active, no number; ! = not confirmed by another sample. Rows were chosen to be rich in hits. Some 1.5% of all compounds tested hit in one or more screens of this group.

SMILES	CAL PDZ FP-1	C-LANA FP	CAL PDZ FP-2	LANA-H2B inh	Keap1-Nrf2 PPI	CaV13 ICDI inh
COc1cc(OC)c(N(C)S(=O)(=O)c2cccc(C(=O)OCc3c(C)noc3C)c2)cc1Cl	3	0	-1	0	2	-2
COc1ccccc1CCn1cnc(-c2cccc(Br)c2)c1CC(C)C	·	·	·	·	·	-5
Nc1nc(N)c2c(ccc3c2ccn3Cc2cccc([N+](=O)[O-])c2)n1	·	·	·	·	·	-10
CCOC(=O)C1=C(C(=O)OCC)C2N(Cc3ccc(C(F)(F)F)cc3)c3ccccc3[C@@]23C[C@@H](C(=O)OC)N(S(=O)(=O)c2cccs2)C3=N1 (some centres undefined)	·	·	·	·	·	-10
COc1ccc2nc(NC(=O)CSC(C)C(=O)Nc3cc(C)on3)sc2c1 (centres undefined)	-4	1	0	17*	1	-15
CCN(C(=O)C(C)OC(=O)C1C(C(=O)OC)=C(C)NC(C)=C1C(=O)OC)c1ccccc1 (centres undefined)	-4	0	-2	-2	-1	-4
CC(=O)c1ccc(NC(=S)N(CCCN(C)C)Cc2ccccc2)cc1	58*	0	0	7	-1	3
Nn1c(SCC(=O)Nc2cccc(S(N)(=O)=O)c2)nnc1C1CC1	70*	-1	0	3	-2	-6
CC(=O)N1c2ccc(S(=O)(=O)N3CCCCC3)cc2CC1C(=O)NCc1ccccc1C (centres undefined)	39*	0	-1	0	-11	-5
COc1ccc(S(N)(=O)=O)cc1C(=O)NC1CCCc2ccccc21 (centres undefined)	-5	0	-3	0	-1	-4
Cc1ccc2nc(NC(=O)CSCC(=O)Nc3cc(C)on3)sc2c1	·	1	-1	·	-8	-2
COc1ccccc1N1CCN(C2CCCN(C(=O)c3cc(C4CC4)on3)C2)CC1 (centres undefined)	128*	-1	1	3	-7	-2
COc1cc([N+](=O)[O-])cc(/C=N/NC(=O)Cn2cncn2)c1O	48*	-2	0	-2	-3	-6
NC(=NCCc1ccccc1)NS(=O)(=O)c1ccccc1F	·	-2	-1	5	-5	-14
COc1ccccc1CC(=O)NCc1nn(-c2ccccc2)nc1C	65*	1	1	1	-7	-5
Cc1ccc(S(=O)(=O)N(C)c2ccc(OC(=O)c3cccs3)cc2)cc1C	49*	1	-1	-2	0	-6
Cc1ccc(-n2c(Cc3cccn3C)nnc2SCC(=O)NCc2ccco2)cc1	-5	0	-2	2	2	-3
O=C(c1ccccn1)C1CCCN(Cc2cn[nH]c2-c2cc3ccccc3o2)C1 (centres undefined)	-1	0	-2	5	2	-2
O=C(COc1ccccc1)NCC(c1ccco1)N1CCCCC1 (centres undefined)	-7	1	-2	1	-4	-2
COc1ccc(CCNC(=O)CC(=O)NCCc2ccc(OC)cc2)cc1	10	0	-1	2	0	-18
O=C(NC(CO)Cc1ccc([N+](=O)[O-])cc1)C(Cl)Cl (centres undefined)	-8	-1	-2	22*	0	·
O=C(CNS(=O)(=O)c1ccccc1)OCC(=O)c1cccc([N+](=O)[O-])c1	3	0	0	4	-1	-7
CCOC(=O)c1c(C)[nH]c(C(=O)CN2C(=O)NC3(CCCC3)C2=O)c1C	-2	-3	-1	2	-2	-6
O=C(Nc1ccccc1N1CCCCC1)c1ccc(Cl)c([N+](=O)[O-])c1	·	0	0	4	-1	1
O=C1NC(=O)C2(CCCc3ccc(N(CCO)CCO)cc32)N1 (centres undefined)	·	·	·	·	·	-11
SMILES	CAL PDZ FP-1	C-LANA FP	CAL PDZ FP-2	LANA-H2B inh	Keap1-Nrf2 PPI	CaV13 ICDI inh
O=C(NNC(=O)c1ccccc1[N+](=O)[O-])c1csc(N2CCOCC2)n1	49*	-1	-2	8	-8	-7
COCCNC(=S)N(CCO)Cc1cc2cc3c(cc2[nH]c1=O)OCO3	82*	1	·	5	-1	-3
O=C(COc1ccccc1)NC1CCCCCCC1	-4	-1	-2	8.9*	-2	-6
CC/C(=N\NS(=O)(=O)c1ccc(C)cc1)c1ccco1	36*	-1	·	1	-6	-19
CC(=O)c1ccc(S(=O)(=O)Nc2ccc(Cl)c(S(=O)(=O)N3CCCC3)c2)cc1	63*	1	0	2	-1	-5
Cn1c(C(=O)N2CCN(c3ccccc3)CC2)cc2cc(Cl)ccc21	74*	2	-1	-1	-2	-3
C[C@]12CC[C@@H]3c4cc(O)c(O)cc4CC[C@H]3[C@@H]1CC[C@@H]2O	6	-9	0	29*	3	-5
CCOc1ccc(C(=O)NC(=S)Nc2ccccn2)cc1[N+](=O)[O-]	-1	0	-4	10	-5	-5
O=C1c2ccccc2NC(c2cn[nH]c2-c2ccc(Cl)cc2)N1O (centres undefined)	-10	8	-3	1	12*	-18
C/C(=N/NC(=O)c1cc(-c2cccc([N+](=O)[O-])c2)n[nH]1)c1cccc(O)c1	-5	-1	-2	15*	-4	-2
COc1ccc(N2CCN(C(=O)CSc3nc4nc(C)cc(C)n4n3)CC2)cc1	·	-1	0	37*	-7	-2
Cc1cc(C(=O)OCC(=O)NCCN2C(=O)CSC2=O)ccc1[N+](=O)[O-]	90*	1	0	2	2	-6
O=S1(=O)C[C@@H](N2CCC(Cc3ccccc3)CC2)[C@H](COCc2ccccc2)N1	·	·	·	·	·	-4
CC1(C)CC(NC(=O)C2CCN(S(=O)(=O)c3ccc(Cl)c(C(F)(F)F)c3)CC2)CC(C)(C)N1	58*	-2	0	·	-1	-17
Cc1nnc(SCC(=O)NC(C)(C)C)n1NCc1ccc(Cl)cc1	5	0	0	6	-2	-7
N#CC1=C(N)Oc2n[nH]c(-c3cccnc3)c2C1c1ccc([N+](=O)[O-])o1 (centres undefined)	51*	-4	-5	-5	-1	0
CNC(=O)c1cccc(NC(=O)CCCNC(=O)c2ccc(Cl)cc2)c1	66*	-2	-1	-4	-7	-3
CCOC(=O)N(C)C[C@H]1OCc2cnnn2CCCC(=O)N([C@H](C)CO)C[C@H]1C	·	·	·	·	·	-3
COc1ccccc1CNC(=O)c1ccc(S(=O)(=O)N(C)c2ccccc2)cc1	·	0	-1	·	-2	-6
CCSc1nnc(NC(=O)CN2C(=O)NC3(CCCC3)C2=O)s1	78*	-2	0	8	0	-5
